Assay results taken from ChEMBL document CHEMBL2375313, “Synthesis, in vitro antitumor evaluation and DNA-binding study of novel tetrahydroquinolines and some derived tricyclic and tetracyclic ring systems” (Eur J Med Chem, 2013).
In brackets after ≈: the same amount, converted by molar mass. Activity calls are given as the source filed them. No cut-off for these calls is given here.

Experiments:
[1] = tested on: HOP-92; assay: Cytotoxicity against human HOP92 cells assessed as growth inhibition at 10 uM after 48 hrs by sulphorhodamine B assay; assay type: functional; conditions: HOP-92, 48 h, read-out: GI
Outline: (§1)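 NCI-60 one-dose screen per the NCI Drug Evaluation Branch protocol. Cells given a single 10 µM concentration with 48 h continuous exposure. Growth estimated by sulphorhodamine B protein assay. Result expressed as percentage growth inhibition relative to untreated growth.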

[2] = tested on: NCI-H23; assay: Cytotoxicity against human NCI-H23 cells assessed as growth inhibition at 10 uM after 48 hrs by sulphorhodamine B assay; assay type: functional; conditions: NCI-H23, 48 h, read-out: GI; outline: as §1
[3] = Cytotoxicity against human EKVX cells assessed as growth inhibition at 10 uM after 48 hrs by sulphorhodamine B assay; assay type: functional; conditions: read-out: GI; outline: as §1
[4] = tested on: A549; assay: Cytotoxicity against human A549 cells assessed as growth inhibition at 10 uM after 48 hrs by sulphorhodamine B assay; assay type: functional; conditions: A549, 48 h, read-out: GI; outline: as §1
[5] = Displacement of methyl green from DNA (unknown origin) after 24 hrs
Outline: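 DNA-methyl green complex was stirred in 0.05 M Tris-HCl pH 7.5 with 7.5 mmol MgSO4 at 37 °C for 24 h. Compound was dried down from EtOH in tubes and the DNA-methyl green solution added. A630 was read initially and after 24 h dark incubation at room temperature, corrected and normalized to untreated complex. IC50 is the concentration giving a 50% absorbance decrease; mean ± SD, n = 6.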

[6] = Binding affinity to DNA (unknown origin) at 5 mg/mL by RP-TLC plate analysis
Outline: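 Reversed-phase C18 TLC plates pre-developed in methanol/water 8:2. Compound spotted at origin (5 mg/mL in methanol), then DNA (1 mg/mL in water/methanol 8:2) applied at the same spot. Plates developed in the same eluent; DNA located by anisaldehyde spray (blue). Ethidium bromide as positive control.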

[7] = tested on: NCI/ADR-RES; assay: Cytotoxicity against human NCI/ADR-RES cells assessed as growth inhibition at 10 uM after 48 hrs by sulphorhodamine B assay; assay type: functional; conditions: read-out: GI; outline: as §1
[8] = tested on: SNB-75; assay: Cytotoxicity against human SNB75 cells assessed as growth inhibition at 10 uM after 48 hrs by sulphorhodamine B assay; assay type: functional; conditions: SNB-75, 48 h, read-out: GI; outline: as §1
[9] = tested on: U-251; assay: Cytotoxicity against human U251 cells assessed as growth inhibition at 10 uM after 48 hrs by sulphorhodamine B assay; assay type: functional; conditions: U-251, 48 h, read-out: GI; outline: as §1
[10] = tested on: SNB-19; assay: Cytotoxicity against human SNB19 cells assessed as growth inhibition at 10 uM after 48 hrs by sulphorhodamine B assay; assay type: functional; conditions: SNB-19, 48 h, read-out: GI; outline: as §1
[11] = tested on: SF-295; assay: Cytotoxicity against human SF295 cells assessed as growth inhibition at 10 uM after 48 hrs by sulphorhodamine B assay; assay type: functional; conditions: SF-295, 48 h, read-out: GI; outline: as §1
[12] = tested on: DU-145; assay: Cytotoxicity against human DU145 cells assessed as growth inhibition at 10 uM after 48 hrs by sulphorhodamine B assay; assay type: functional; conditions: DU-145, 48 h, read-out: GI; outline: as §1
[13] = tested on: UACC-62; assay: Cytotoxicity against human UACC62 cells assessed as growth inhibition at 10 uM after 48 hrs by sulphorhodamine B assay; assay type: functional; conditions: UACC-62, 48 h, read-out: GI; outline: as §1
[14] = tested on: SK-MEL-2; assay: Cytotoxicity against human SK-MEL-2 cells assessed as growth inhibition at 10 uM after 48 hrs by sulphorhodamine B assay; assay type: functional; conditions: SK-MEL-2, 48 h, read-out: GI; outline: as §1
[15] = tested on: M14; assay: Cytotoxicity against human M14 cells assessed as growth inhibition at 10 uM after 48 hrs by sulphorhodamine B assay; assay type: functional; conditions: M14, 48 h, read-out: GI; outline: as §1
[16] = tested on: LOX IMVI; assay: Cytotoxicity against human LOXIMVI cells assessed as growth inhibition at 10 uM after 48 hrs by sulphorhodamine B assay; assay type: functional; conditions: read-out: GI; outline: as §1
[17] = tested on: UO-31; assay: Cytotoxicity against human UO31 cells assessed as growth inhibition at 10 uM after 48 hrs by sulphorhodamine B assay; assay type: functional; conditions: UO-31, 48 h, read-out: GI; outline: as §1
[18] = tested on: RXF 393; assay: Cytotoxicity against human RXF393 cells assessed as growth inhibition at 10 uM after 48 hrs by sulphorhodamine B assay; assay type: functional; conditions: RXF 393, 48 h, read-out: GI; outline: as §1
[19] = tested on: SR; assay: Cytotoxicity against human SR cells assessed as growth inhibition at 10 uM after 48 hrs by sulphorhodamine B assay; assay type: functional; conditions: read-out: GI; outline: as §1
[20] = tested on: A498; assay: Cytotoxicity against human A498 cells assessed as growth inhibition at 10 uM after 48 hrs by sulphorhodamine B assay; assay type: functional; conditions: A498, 48 h, read-out: GI; outline: as §1
[21] = tested on: RPMI-8226; assay: Cytotoxicity against human RPMI8226 cells assessed as growth inhibition at 10 uM after 48 hrs by sulphorhodamine B assay; assay type: functional; conditions: RPMI-8226, 48 h, read-out: GI; outline: as §1
[22] = tested on: MOLT-4; assay: Cytotoxicity against human MOLT4 cells assessed as growth inhibition at 10 uM after 48 hrs by sulphorhodamine B assay; assay type: functional; conditions: MOLT-4, 48 h, read-out: GI; outline: as §1
[23] = tested on: K562; assay: Cytotoxicity against human K562 cells assessed as growth inhibition at 10 uM after 48 hrs by sulphorhodamine B assay; assay type: functional; conditions: K562, 48 h, read-out: GI; outline: as §1
[24] = tested on: HL-60(TB); assay: Cytotoxicity against human HL-60(TB) cells assessed as growth inhibition at 10 uM after 48 hrs by sulphorhodamine B assay; assay type: functional; conditions: HL-60, 48 h, read-out: GI
Outline: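 NCI-60 one-dose primary screen run to the Drug Evaluation Branch protocol. Cells are exposed to a single 10 µM concentration for 48 h continuously, and growth is read by SRB protein assay. Data are reported as percent growth of treated cells, expressed as % growth inhibition.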

[25] = tested on: SK-OV-3; assay: Cytotoxicity against human SKOV3 cells assessed as growth inhibition at 10 uM after 48 hrs by sulphorhodamine B assay; assay type: functional; conditions: SK-OV-3, 48 h, read-out: GI; outline: as §1
[26] = tested on: CCRF-CEM; assay: Cytotoxicity against human CCRF-CEM cells assessed as growth inhibition at 10 uM after 48 hrs by sulphorhodamine B assay; assay type: functional; conditions: read-out: GI; outline: as §1
[27] = tested on: OVCAR-5; assay: Cytotoxicity against human OVCAR5 cells assessed as growth inhibition at 10 uM after 48 hrs by sulphorhodamine B assay; assay type: functional; conditions: OVCAR-5, 48 h, read-out: GI; outline: as §1
[28] = tested on: OVCAR-4; assay: Cytotoxicity against human OVCAR4 cells assessed as growth inhibition at 10 uM after 48 hrs by sulphorhodamine B assay; assay type: functional; conditions: OVCAR-4, 48 h, read-out: GI; outline: as §1
[29] = tested on: T47D; assay: Cytotoxicity against human T47D cells assessed as growth inhibition at 10 uM after 48 hrs by sulphorhodamine B assay; assay type: functional; conditions: read-out: GI; outline: as §1
[30] = tested on: MDA-MB-435; assay: Cytotoxicity against human MDA-MB-435 cells assessed as growth inhibition at 10 uM after 48 hrs by sulphorhodamine B assay; assay type: functional; conditions: MDA-MB-435, 48 h, read-out: GI; outline: as §1
[31] = tested on: HCT-15; assay: Cytotoxicity against human HCT15 cells assessed as growth inhibition at 10 uM after 48 hrs by sulphorhodamine B assay; assay type: functional; conditions: HCT-15, 48 h, read-out: GI; outline: as §1
[32] = tested on: HCT-116; assay: Cytotoxicity against human HCT116 cells assessed as growth inhibition at 10 uM after 48 hrs by sulphorhodamine B assay; assay type: functional; conditions: HCT-116, 48 h, read-out: GI; outline: as §1

| Compound | inhibition of growth at 10 µM [1] [%] | inhibition of growth at 10 µM [2] [%] | inhibition of growth at 10 µM [3] [%] | inhibition of growth at 10 µM [4] [%] | IC50 [5] [µg/mL] | Activity [6] | inhibition of growth at 10 µM [7] [%] | inhibition of growth at 10 µM [8] [%] | inhibition of growth at 10 µM [9] [%] | inhibition of growth at 10 µM [10] [%] | inhibition of growth at 10 µM [11] [%] | inhibition of growth at 10 µM [12] [%] | inhibition of growth at 10 µM [13] [%] | inhibition of growth at 10 µM [14] [%] | inhibition of growth at 10 µM [15] [%] | inhibition of growth at 10 µM [16] [%] | inhibition of growth at 10 µM [17] [%] | inhibition of growth at 10 µM [18] [%] | inhibition of growth at 10 µM [19] [%] | inhibition of growth at 10 µM [20] [%] | also measured |
| --- | --- | --- | --- | --- | --- | --- | --- | --- | --- | --- | --- | --- | --- | --- | --- | --- | --- | --- | --- | --- | --- |
| CCSc1nc(N)c2c(-c3ccc(Cl)cc3)c3c(nc2n1)C(C)CCC3 (centres undefined) | 35.2 | 15.3 | 12.3 | 18.1 | 0.127 (≈ 0.33 µM) | Active | 12.8 | 33 | 13.6 | < 10 | < 10 | < 10 | 21.8 | < 10 | < 10 | < 10 | 59 | 26.6 | 37.9 | 21.7 | inhibition of growth at 10 µM [21]: 33.8%; inhibition of growth at 10 µM [22]: 32.5%; inhibition of growth at 10 µM [23]: 32.4%; inhibition of growth at 10 µM [24]: < 10%; inhibition of growth at 10 µM [25]: 15.2%; inhibition of growth at 10 µM [26]: 28.4%; inhibition of growth at 10 µM [27]: 12.3%; inhibition of growth at 10 µM [28]: 26.8%; inhibition of growth at 10 µM [29]: 39.5%; inhibition of growth at 10 µM [30]: 14.5%; inhibition of growth at 10 µM [31]: 18.8%; inhibition of growth at 10 µM [32]: 18.8% |
| CC1CCCc2c1nc1nc(SCC(=O)c3ccccc3)nc(N)c1c2-c1ccc(Cl)cc1 (centres undefined) | 90 | 24.7 | 26.7 | 17.6 | 0.061 (≈ 0.128 µM) | Active | 12.8 | < 10 | 21.5 | < 10 | 23.9 | 17 | 70.8 | 14.5 | 35 | 14.6 | 63 | 62.2 | < 10 | 21.2 | inhibition of growth at 10 µM [21]: 69.2%; inhibition of growth at 10 µM [22]: 44.6%; inhibition of growth at 10 µM [23]: 27.7%; inhibition of growth at 10 µM [24]: 22%; inhibition of growth at 10 µM [25]: < 10%; inhibition of growth at 10 µM [26]: 60.1%; inhibition of growth at 10 µM [27]: 10%; inhibition of growth at 10 µM [28]: 20%; inhibition of growth at 10 µM [29]: 72.6%; inhibition of growth at 10 µM [30]: 13%; inhibition of growth at 10 µM [31]: 71.5%; inhibition of growth at 10 µM [32]: 38.4% |
